A selection: hits, their analogues and other compounds. The true share with any hit is near 6.8%.
HSF1 inh: HSF1 inhibition; NIH3T3-HGL HSE-luciferase, MG132-induced, luminescence 8 h; stronger effect = lower value; activity change, negative = inhibition, % at 7.5 µM (by protocol); hit rate 0.77% among 300,000; AID 2098;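 active = more than half of replicate wells show activity change below -50%, luminescence cut by over half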;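 note: luciferase reports HSF-1 transcriptional activity via heat shock element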
core dimer inh: blocks dimerization of HCV core protein; TR-FRET GST/Flag-core106 dimerization, 1536-well; inhibition, % at 5 µM; hit rate 0.33% among 300,000; AID 1899;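 active = inhibition above the mean of all tested compounds plus 3 SD, set per screening campaign, cut at about 45% in these data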
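System: GST-tagged and Flag-tagged HCV core protein residues 1-106 / Input: core106 proteins, GST 13.5 nM and Flag 17 nM / Buffer or medium: KF-containing HEPES buffer, pH 7.45, DTT, CHAPS, BSA / Probe or stimulus: Eu-anti-GST and XL665-anti-Flag labelled anti-tag antibodies / Schedule: 4 h, 22.5 °C incubation / Technique: TR-FRET 671 and 617 nm emission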
ALR inh: blocks human ALR sulfhydryl oxidase activity | P55789 | purified ALR, DTT oxidation, H2O2 HRP-luminol luminescence | inhibition, % (test concentration not listed) | hit rate 3.8% among 290,000 | AID 485317;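 active = mean replicate inhibition above about 79%, with every replicate also reaching it, limit read from the data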
Target sequence (P55789 whole entry, looked up): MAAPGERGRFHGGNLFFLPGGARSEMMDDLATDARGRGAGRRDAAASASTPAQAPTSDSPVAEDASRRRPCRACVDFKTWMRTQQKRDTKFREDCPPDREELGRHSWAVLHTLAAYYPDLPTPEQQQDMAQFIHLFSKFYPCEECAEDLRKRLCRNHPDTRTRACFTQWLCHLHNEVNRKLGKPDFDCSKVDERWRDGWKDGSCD
PHOSPHO1 block: blocks human PHOSPHO1 phosphatase activity | Q8TCT1 | recombinant PHOSPHO1, absorbance phosphatase assay | inhibition, % at 13.3 µM | hit rate 1.1% among 290,000 | AID 1565; in the data active = inhibition above about 60%
Target sequence (Q8TCT1 whole entry, looked up): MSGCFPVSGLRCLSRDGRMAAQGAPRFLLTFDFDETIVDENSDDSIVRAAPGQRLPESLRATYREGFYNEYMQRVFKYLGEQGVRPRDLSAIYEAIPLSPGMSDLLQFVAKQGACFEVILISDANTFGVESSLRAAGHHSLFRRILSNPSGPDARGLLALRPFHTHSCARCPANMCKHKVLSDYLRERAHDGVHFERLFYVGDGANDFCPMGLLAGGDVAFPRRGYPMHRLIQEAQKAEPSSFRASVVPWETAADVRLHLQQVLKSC
AI-2 QS mod: modulators of Vibrio harveyi AI-2 quorum sensing system. AID 2094. Vibrio harveyi JMH597 AI-2 luminescence/OD600 ratio, 9 h; stronger effect = lower value; strain lacks LuxN and CqsS sensors; 0 = neutral-control median. activity change, % at 7.5 µM. hit rate 0.4% among 300,000; in the data active = activity change below about -75%, passing the limit was not always enough;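 note: luminescence divided by OD600 gain over 9 h not by final OD600 alone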
HSF1 activator: increases HSF-1 driven luciferase reporter signal. AID 504408. activation, % at 9 µM. hit rate 1.7% among 300,000. NIH3T3-HGL HSF-1 luciferase reporter, MG132, 8 h; 100% = twice DMSO control signal;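 active = mean replicate activation of at least 50% with a set share of replicates each reaching 50%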
Large screens that a line does not name were inactive.

BrC(=C\c1ccccc1)/C=N/N1CCN(c2ccccc2)CC1	HSF1 activator 162
COc1ccc(-c2cn[nH]c2-c2ccc(O)cc2O)cc1OC	none
Cc1ccc2c(c1)Oc1ccc(NC(=O)CCCl)cc1C(=O)N2	none
O=c1[nH]c(S)c(/C=C2\C=Nc3ccccc32)s1	ALR inh 99
FC(F)(F)c1cccc(NC(=S)NNC(=S)NCc2ccccc2)c1	PHOSPHO1 block 104
Cc1csc(SCC(=O)Nc2sccc2C(N)=O)n1	ALR inh 95
COc1ccccc1N1CCN(CCc2n[nH]c(=S)n2-c2ccccc2)CC1	ALR inh 97
Cc1cccc(C(=O)NNC(=O)c2ccco2)c1	none
CCC(=O)Nc1cc(C(=O)OCC(=O)c2ccccc2)ccc1C	none
O=C(/C=C/c1ccc2c(c1)OCO2)Nc1c(C(=O)O)[nH]c2ccccc12	ALR inh 98.5
CCOC(=O)c1cnn(-c2nc(SC)nc3sc4c(c23)CCC4)c1N	core dimer inh 80
COC(=O)c1c(NC(=O)c2ccn(C)n2)sc2c1CCC2	none
O=C(CSc1nc2[nH]c(=O)cc(O)c2s1)Nc1ccc(Cl)c(C(F)(F)F)c1	ALR inh 99 (no result: HSF1 inh, core dimer inh, PHOSPHO1 block, AI-2 QS mod, HSF1 activator)
Cc1c(N2C(=O)/C(=C\C3CC=CCC3)SC2=S)c(=O)n(-c2ccccc2)n1C (stereo unspecified)	none (no result: ALR inh)
O=C(NC(=S)Nc1ccc2c(c1)OCCO2)c1ccco1	none
CCCCNc1c(-c2ccc(OC)c(Sc3ccc(OC)cc3)c2)nc2cnccn12	none (no result: HSF1 inh, core dimer inh, PHOSPHO1 block, AI-2 QS mod, HSF1 activator)
CCNc1ccc(Br)cc(C(=O)/C=C/c2ccc3c(c2)OCO3)c1=O	core dimer inh 57.8
Clc1ccc(C[n+]2cc(-c3ccccc3)n3c2CCCCC3)c(Cl)c1	PHOSPHO1 block 60 (no result: ALR inh)
Cc1ccc(C(=O)N/C(=C\c2cccs2)C(=O)NCCCn2ccnc2)cc1C	none (no result: HSF1 inh, HSF1 activator)
COc1ccc(-c2csc(NC(=O)CCS(=O)(=O)c3ccccc3)n2)c(OC)c1	none
CC(C)(C)C(=O)NC(Nc1cccc2cccnc12)C(Cl)(Cl)Cl (stereo unspecified)	PHOSPHO1 block 75.6
Cc1ccc(NC(=O)C2C3CCCCC32)cc1[N+](=O)[O-] (stereo unspecified)	none
O=C(CSc1nnnn1-c1ccc(F)cc1)c1ccc(O)c(O)c1	ALR inh 97.5
COc1ccccc1NC(=O)NCC1CC1(Cl)Cl (stereo unspecified)	none
CC(/C=N/NC(=O)c1ccc(Cn2cc([N+](=O)[O-])cn2)o1)=C\c1ccccc1	none
Cc1cccc(-c2noc(Cc3ccccc3)n2)c1	none
CC(=O)c1cccc(NC(=O)Nc2cccs2)c1	ALR inh 96
Cc1cc(C)n2cc(CSc3nnc(-c4ccccc4)o3)nc2n1	PHOSPHO1 block 78.5
O=C(NC(=S)N1CCN(c2ccc(O)cc2)CC1)c1cccs1	ALR inh 98.9
COc1ccc(-n2c(COc3cccc(C)c3)n[nH]c2=S)cc1	HSF1 inh inconclusive
Cc1nnc(SCc2nnc(-c3cccs3)o2)n1C	none
COc1ccc(C(=O)NCC(=O)OCC(=O)NC2CCCCCC2)cc1	none (no result: HSF1 inh, core dimer inh, PHOSPHO1 block, AI-2 QS mod, HSF1 activator)
COc1ccccc1NC1C=CS(=O)(=O)C1 (stereo unspecified)	ALR inh 76
COc1cc(CN2CCN(c3cccc(C)c3C)CC2)cc(OC)c1O	HSF1 inh -64.6
COc1ccc(NC(=O)CSc2ccc(F)cc2)cc1S(=O)(=O)N1CCCCC1	none
O=S(=O)(/N=C(/Sc1ccccc1)c1ccccc1)c1ccccc1	ALR inh 98, PHOSPHO1 block 100
O=C(/C=C/c1ccc(F)cc1)c1ccc(N2CCOCC2)cc1	none
O=C1CN(C(=O)/C=C/c2ccc(Br)cc2)CCN1	none (no result: core dimer inh)
CCCc1nc2oc3c(NCCCN(C)C)ncnc3c2c2c1CCCC2	PHOSPHO1 block 60.8
c1ccc(Cc2nnc3sc(-c4ccco4)nn23)cc1	PHOSPHO1 block 96
CC1CN(C2=NC(=O)/C(=C/c3ccncc3)S2)CC(C)O1 (stereo unspecified)	none (no result: ALR inh)
O=[N+]([O-])c1cc([N+](=O)[O-])c(Oc2ccc(Br)cc2Br)cc1NN1CCCCC1	none
CCCCn1c(=NC(=O)c2cccnc2)c(C#N)cc2c(=O)n3cccc(C)c3nc21	PHOSPHO1 block 78
CC(NC(=O)CSc1n[nH]c(N)n1)c1ccccc1 (stereo unspecified)	none (no result: ALR inh)
COc1ccc(S(=O)(=O)NCC(=O)N(CC(=O)NCc2ccco2)C2CCCC2)cc1	none
Cc1ccc(NC(=O)c2cc3ccccc3oc2=O)cc1S(=O)(=O)N(C)C	HSF1 inh -89.3
CC(C)NS(=O)(=O)c1ccc(CCC(=O)N2CCCCC2)cc1	none
CCCCC(=O)/C=C/n1c(=S)oc2ccccc21	AI-2 QS mod -90.3, HSF1 activator 216.9
CCC(=O)Nc1nc2ccc3sc(C)nc3c2s1	PHOSPHO1 block 64
Cc1nn(CC(O)CN2c3ccccc3Sc3ccccc32)c(C)c1Br (stereo unspecified)	none
CC(C)Cn1c(N)c(C(=O)COC(=O)c2ccc([N+](=O)[O-])o2)c(=O)n(C)c1=O	HSF1 activator 67
Cc1ccccc1-c1nc(CS(=O)CC(=O)NCCCN(C)c2ccccc2)c(C)o1 (stereo unspecified)	ALR inh 99.4
Cc1cccc(C)c1N1CCN(c2n[nH]c(N)n2)CC1	ALR inh 96
N#Cc1cccc(NC(=O)CSc2sc3c(O)cc(=O)[nH]c3c2C#N)c1	ALR inh 99
CCOC(=O)C(C(=O)OCC)c1c([N+](=O)[O-])c(=O)n2c3c(cccc13)CCC2	none
COC(=O)c1ccc(CNC(=O)CNc2cc(C(F)(F)F)ccc2N2CCOCC2)cc1	ALR inh 99
COc1ccccc1N1CCN(C(=S)Nc2ccccc2)CC1	none
COc1ccc2c(c1)sc1nc(-c3ccccc3)cn12	HSF1 inh -68
COc1ccc(/C=N/N2CCOCC2)cc1O	ALR inh 98
O=S(=O)(Nc1cc(S(=O)(=O)N2CCOCC2)ccc1Cl)c1ccccc1	none (no result: HSF1 inh, core dimer inh, PHOSPHO1 block, AI-2 QS mod, HSF1 activator)
CCc1ccc(N2CC(C(=O)NC3CCCCC3C)CC2=O)cc1 (stereo unspecified)	none
O=C(NC1CCCC1)C1CCCN(C(=O)Nc2ccccc2)C1 (stereo unspecified)	none (no result: ALR inh)
COc1cc(OC)cc(C(=O)Nc2cc(C)nn2-c2ccccc2)c1	none (no result: ALR inh)

High-throughput results deposited in PubChem BioAssay by several laboratories.
